Measurements reported in paper PMC9056317 (RSC Advances, 2020).
Where two headings read alike, the source gives them in different places. Values belong to the compound of their own block, whether it stands above or below them.

Key:
[1] = test system: HFF-1 cells; experiment: Cytotoxic assessment on HFF cells by trypan blue exclusion assay; format: cell-based, human; details: 2× the IC50 concentrations, maintained on cells for 5 days
Outline: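 Confluent HFF-1 cells (DMEM, 10% FBS, 37 °C, 5% CO2) were treated with test compound or left untreated, then infected with HCMV (MOI 3.0) or left uninfected. At day 5, cells were trypsinised and mixed 1:1 with 0.4% trypan blue. Percent viable cells was read on an automated cell counter. Three independent experiments, SEM.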

[2] = test system: HCMV (Towne-BAC-GFP strain); format: cell-based, human cytomegalovirus; details: HFF-1 cells pre-treated with 10 μM compound for 1 hour, HCMV MOI 3.0
Outline: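 HFF-1 cells were grown in DMEM with 10% FBS, sodium pyruvate and L-glutamine at 37 °C, 5% CO2. They were pre-treated for 1 h with test compound or DMSO control, then infected with Towne-BAC-GFP HCMV. GFP-positive infected cells were quantified by fluorescence microscopy.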

[3] = test system: MDA MB 231 cells; experiment: MDA MB 231 proliferation MTT assay; format: cell-based; details: for anti-proliferative effect in MDA MB 231: 100 μM, data not shown; for IC50: Homo sapiens, MDA-MB-231, 72 h, read-out: IC50 in MDA MB 231
Outline: (§1)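 MDA MB 231 cells (DMEM, 10% FBS, 37 °C, 5% CO2, split every 3–4 days) were plated at 2000 per well and incubated overnight, then the medium was replaced with test compound for 72 h. MTT was added for 4 h at 37 °C, and formazan was dissolved in DMSO. A570 was read with a 630 nm reference. IC50: 0.78–100 μM, non-linear regression of survival %.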

[4] = test system: human glioblastoma cell line GBM6; experiment: GBM6 proliferation MTT assay; format: cell-based; details: for anti-proliferative activity in GBM6: 100 μM, MTT 72 hours after treatment; for IC50: Homo sapiens
Outline: as §1, with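 “GBM6” for “MDA MB 231”, “CO2)” for “CO2, split every 3–4 days)”, “1000” for “2000”, “reference. Single-dose screen: n = 3, normalised to control.” for “reference.”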

[5] = test system: HCMV (Towne-BAC-GFP) strain; details: read-out: reported IC50; reported value used to validate the assay; cited from earlier work
[6] = GBM6, 72 h, read-out: IC 50 in GBM6
[7] = GBM6, read-out: IC50 (highest cytotoxicity)

SMILES: FC1C(c2ccc(Cl)cc2)=NOC12CCCO2 (stereo not drawn) [4d, 3-(4-Chlorophenyl)-4-fluoro-1,6-dioxa-2-azaspiro[4.4]non-2-ene]
- cytotoxicity on HFF cells [1]: did not show significant cytotoxicity
- reduction in GFP levels (mean fluorescence intensity, MFI) [2]: significant reduction in MFI

SMILES: O=[N+]([O-])c1ccc(C2=NOC3(CCCO3)C2F)cc1 (stereo not drawn) [4h, 4-Fluoro-3-(4-nitrophenyl)-1,6-dioxa-2-azaspiro[4.4]non-2-ene]
- reduction in GFP levels (mean fluorescence intensity, MFI) [2]: significant reduction in MFI

SMILES: FC1C(c2ccccc2)=NOC12CCCCO2 (stereo not drawn) [4i, 4-Fluoro-3-phenyl-1,6-dioxa-2-azaspiro[4.5]dec-2-ene]
- reduction in GFP levels (mean fluorescence intensity, MFI) [2]: significant reduction in MFI

- IC50 [4, 6]: 36.1 µM
SMILES: FC1C(c2ccc(Br)cc2)=NOC12CCCCO2 (stereo not drawn) [4l, 3-(4-Bromophenyl)-4-fluoro-1,6-dioxa-2-azaspiro[4.5]dec-2-ene]
- anti-proliferative effect in MDA MB 231 [3]: highest anti-proliferative effect
- IC50 [3]: 68.2 µM
- anti-proliferative activity in GBM6 [4]: robust anti-proliferative activity
- IC50 [4, 7]: 36 to 80 µM

SMILES: FC1C(c2ccc(C(F)(F)F)cc2)=NOC12CCCCO2 (stereo not drawn) [4n, 4-Fluoro-3-(4-(trifluoromethyl)phenyl)-1,6-dioxa-2-azaspiro[4.5]dec-2-ene]
- cytotoxicity on HFF cells [1]: did not show significant cytotoxicity
- reduction in GFP levels (mean fluorescence intensity, MFI) [2]: significant reduction in MFI

SMILES: O=[N+]([O-])c1ccc(C2=NOC3(CCCCO3)C2F)cc1 (stereo not drawn) [4o, 4-Fluoro-3-(4-nitrophenyl)-1,6-dioxa-2-azaspiro[4.5]dec-2-ene]
- reduction in GFP levels (mean fluorescence intensity, MFI) [2]: significant reduction in MFI

- IC50 [4, 6]: 43.2 µM
SMILES: O=C1CCC2(ON=C(c3c(Cl)cccc3Cl)C2F)O1 (stereo not drawn) [5f, 3-(2,6-Dichlorophenyl)-4-fluoro-1,6-dioxa-2-azaspiro[4.4]non-2-en-7-one]
- anti-proliferative effect in MDA MB 231 [3]: highest anti-proliferative effect
- IC50 [3]: 79.8 µM
- anti-proliferative activity in GBM6 [4]: robust anti-proliferative activity
- IC50 [4, 7]: 36 to 80 µM

SMILES: Nc1nc(O)c2ncn(COC(CO)CO)c2n1 [GCV, ganciclovir]
- IC50 [5]: 5.2 µM
